In PubChem BioAssay AID463093 (The Scripps Research Institute Molecular Screening Center, 2010):
Activity calls are given as the source filed them.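 The calls were made as follows: active = compound blocking at least 90% of GSTO1 probe labeling in gels, or giving a GSTO1 band over fivefold background; inactive = the rest.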

Target: Glutathione S-transferase omega-1 (Homo sapiens) (UniProt P78417)
Experiment: in situ GSTO1 inhibition versus click-labeling – cell-based, MDA-MB-435, competitive ABPP, click chemistry, fluorescence, mechanism study for GSTO1 inhibitor project, late-stage follow-up (AID 463093)
Conditions: MDA-MB-435 in situ competitive ABPP, gel fluorescence; for fold labeling / inhibition: stronger effect = higher value; for inhibition: in situ competitive ABPP
Method in brief: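 dosing = 1, 0.5, 0.25 µM compound | material = MDA-MB-435 cells, in situ treatment | quantity = soluble proteome adjusted to 1 mg/mL protein | detection = SDS-PAGE in-gel fluorescence | times = compound on cells 1 h 37 °C, click labeling 1 h 25 °C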

Sequence of Glutathione S-transferase omega-1 (Homo sapiens) (P78417 whole entry, looked up): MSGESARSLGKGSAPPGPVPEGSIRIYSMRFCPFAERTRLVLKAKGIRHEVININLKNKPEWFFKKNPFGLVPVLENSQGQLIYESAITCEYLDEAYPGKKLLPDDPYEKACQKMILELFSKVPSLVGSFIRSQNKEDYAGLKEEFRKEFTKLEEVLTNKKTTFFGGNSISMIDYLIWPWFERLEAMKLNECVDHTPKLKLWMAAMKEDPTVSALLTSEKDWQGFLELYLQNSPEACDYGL

**Q.** With `C#CCN(CCCN(C(=O)CCl)c1ccc([N+](=O)[O-])cc1)C(=O)C(F)(F)F` as the compound, how does the outcome (direct ABPP, click chemistry) read?
**A.** Its outcome is “active”.

**Q.** And the fold labeling (direct ABPP, click chemistry, click labeling 0.25 uM, at 0.25 µM)?
**A.** Its fold labeling is over 5.

**Q.** And the fold labeling (direct ABPP, click chemistry, click labeling 0.5 uM, at 0.5 µM)?
**A.** Its fold labeling is over 5.

**Q.** What about the fold labeling (direct ABPP, click chemistry, click labeling fold over background 1 uM, at 1 µM) of the same compound?
**A.** The fold labeling was over 5.

**Q.** What about the inhibition (at 1 µM) of the same compound?
**A.** Its inhibition is 100%.

**Q.** What about the inhibition (inhibition, at 0.25 µM) of the same compound?
**A.** The inhibition was 99%.

**Q.** What about the inhibition (inhibition, at 0.5 µM) of the same compound?
**A.** Its inhibition is 100%.
